Screens as filed in PubChem BioAssay.
Exocytosis inh: blocks lytic granule exocytosis; AID 651702; hit rate 0.66% among 360,000; inhibition, % at 10 µM; TALL-104 LAMP-1 surface exposure, flow cytometry; cells stimulated with thapsigargin and PMA;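 active = inhibition above about 55%, limit read from the data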
MC4R antag cAMP: antagonists of human melanocortin 4 receptor (MC4R). AID 540295. inhibition, % at 6.5 µM. hit rate 0.48% among 360,000. MC4R-expressing cells, MTII-stimulated cAMP, LANCE TR-FRET. P32245;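 active = inhibition above its plate's cutoff, the mean of tested wells on that plate plus 3 SD, cut at about 29% in these data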;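 also: 0% = Melanotan II alone and 100% = Melanotan II plus saturating MCL0020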
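Test system: U2OS cells stably expressing human melanocortin 4 receptor (MC4R); also added: Melanotan II challenge; compound: 6.5 µM single dose; timing: 30-min compound preincubation, 1-h Melanotan II challenge, 1-h detection, room temperature; signal: Eu-cAMP/anti-cAMP TR-FRET, emission 671 nm; repeats: one well per compound, no replicates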
NTR1 agonist: agonists of human neurotensin receptor NTR1; P30989; AID 493036; hit rate 0.17% among 330,000; NTR1-U2OS beta-arrestin-GFP spot imaging, agonist mode; activation, % at 20 µM;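 active = activation at or above 40% of the spot to cytoplasm intensity ratio, with at least 20 cells analyzed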;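 also: 0% = DMSO without peptide and 100% = 100 nM NTR1 peptide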
Target sequence (P30989 whole entry, looked up): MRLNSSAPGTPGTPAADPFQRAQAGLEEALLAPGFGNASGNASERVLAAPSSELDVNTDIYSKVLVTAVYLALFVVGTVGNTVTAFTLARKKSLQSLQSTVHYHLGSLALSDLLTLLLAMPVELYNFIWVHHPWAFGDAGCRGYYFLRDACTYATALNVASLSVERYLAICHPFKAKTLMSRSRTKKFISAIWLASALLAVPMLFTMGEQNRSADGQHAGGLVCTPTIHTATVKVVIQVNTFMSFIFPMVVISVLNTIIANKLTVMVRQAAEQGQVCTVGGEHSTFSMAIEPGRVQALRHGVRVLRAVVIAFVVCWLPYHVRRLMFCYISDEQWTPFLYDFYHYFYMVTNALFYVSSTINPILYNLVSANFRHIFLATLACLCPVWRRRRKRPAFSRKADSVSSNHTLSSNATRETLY
MC4R ag barr: human MC4R agonism via beta-arrestin; activation, % at 8.9 µM; AID 540308; hit rate 0.98% among 360,000; U2OS MC4R beta-arrestin complementation, luminescence; percent of melanotan II response, DMSO zero; P32245;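 active = activation above a per-plate cutoff, the mean activation of sample wells on that plate plus 3 SD, cut at about 8% in these data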
sPLA2-III inh: Inhibits HGIII-sPLA2 liposome hydrolysis, primary screen; hit rate 0.56% among 370,000; QFRET BODIPY PC-A2 liposome hydrolysis, fluorescence; Q9NZ20; inhibition, % at 12.2 µM;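 active = inhibition above mean plus 3 SD of compounds lying within the high and low control bounds, cut at about 19% in these data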;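 also: 0% = median of test compound wells and 100% = no enzyme DMSO wells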
Bfl-1 A1 inh: inhibitors of the anti-apoptotic protein A1, read as caspase activation | MEF A1-2A-BIM cells, Caspase-Glo 3/7 luminescence, 3 h; percent of clofoctol response, vehicle zero | caspase activation, % (no concentration beside the values) | hit rate 0.066% among 330,000 | AID 2462;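 active = over half of replicate activation scores above 10%, or exactly half above 10 with the replicate mean above 10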
cAMP nonselect: counter-screen for MC4R antagonists: nonselective cAMP signaling inhibitors | shares compounds with MC4R antag cAMP | hit rate 26% among 1,600 | inhibition, % at 6.5 µM | parental U2OS, forskolin cAMP, LANCE TR-FRET;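 active = mean inhibition over triplicates above the low-control well mean plus 3 SD, set per campaign, cut at about 13% in these data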;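 also: signal is single emission at 671 nm which falls as cellular cAMP rises; 0% = forskolin-stimulated wells and 100% = buffer without forskolin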
MC4R antag conf: human MC4R cAMP antagonism confirmation; hit rate 27% among 1,600; MC4R-expressing cells, MTII-stimulated cAMP, TR-FRET; shares compounds with MC4R antag cAMP; inhibition, % at 6.5 µM; in the data active = inhibition above about 29%;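 also: 0% = agonist stimulated wells alone and 100% = agonist stimulated wells plus saturating reference antagonist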
* hit, by the source's call; ? = inconclusive; . = no result given; + = active, no number. Sampled rows, rich in hits. Any-hit rate of the full collection: about 2.5%.

SMILES	Exocytosis inh	MC4R antag cAMP	NTR1 agonist	MC4R ag barr	sPLA2-III inh	Bfl-1 A1 inh	cAMP nonselect	MC4R antag conf
CN(C(=O)c1ccc2c(Cl)c3c(nc2c1)CCC3)c1ccccc1	-6.4	2.6	3.4	-0.1	-8.1	.	.	.
Cc1ccc(N2C(=O)C3C4C=CC(CNC(=S)Nc5ccc(Cl)cc5)(O4)C3C2=O)cc1 (stereo not given)	38.9	4.3	2.0	0.5	-11.2	-0.4	.	.
Brc1cc(-c2ccccc2)nc(-c2ccccc2)n1	34.5	35.7*	3.0	-2.2	-0.2	-0.5	18.5*	36.4*
CC(OC(=O)c1ccc(Cl)c(S(=O)(=O)N2CCOCC2)c1)C(=O)NC1CCCCC1C (stereo not given)	7.3	7.2	-0.7	-2.4	1.1	-0.1	.	.
C[C@H]1[C@H](c2ccccc2)Oc2cccc(NCCc3ccccc3)c2S(=O)(=O)N1Cc1cccc(Cl)c1	.	.	.	.	-2.9	.	.	.
O=C(OC12CCCN(C1)/C(=C/c1ccccc1)C2)c1cccc(F)c1 (stereo not given)	.	.	.	.	-3.1	.	.	.
O=C(Nc1cc(C(F)(F)F)ccc1N1CCOCC1)c1c(F)c(F)c(F)c(F)c1F	1.3	29.5*	-1.7	-1.4	4.6	2.3	15.7*	45.8*
Oc1cccnc1SCc1ccccc1	2.5	4.9	11.6	-0.7	8.8	-1.5	.	.
COC(=O)[C@]12C[C@H](CC(=O)N3CCCCC3)C(=O)N(Cc3ccc4c(c3)OCO4)C1=C[C@H](COCc1ccccc1)O[C@@H]2C	.	.	.	.	-5.8	.	.	.
O=C(O)c1ccc(NC(=O)c2ccc(COc3ccccc3)o2)cc1	-2.0	28.7*	-0.5	2.6	-0.3	0.4	-1.1	-14.0
COC(=O)c1cc2c(ccn2-c2ccc(F)cc2)n1CC(=O)OC(C)C	-1.5	31.4*	1.5	0.3	-27.4	0.7	3.6	2.1
CSCCC(NC(=O)c1ccc(Cl)cc1)C(=O)OCC(=O)Nc1cc(Cl)ccc1C#N (stereo not given)	-0.1	31.9*	0.7	2.7	-2.3	-0.3	13.2*	28.8*
CSc1ccccc1OCc1cc(C(=O)NCCCn2nc(C)cc2C)no1	-1.0	11.2	-0.7	1.2	-9.3	-0.1	.	.
COc1cc2c(cc1OC)C(C)N(CCN1C(=O)c3ccccc3C1=O)CC2 (stereo not given)	9.4	1.3	-2.5	-1.1	6.9	-0.1	.	.
C=CC[C@@H](CC(=O)N(CCO)Cc1ccccc1)C(=O)NC[C@H](OC(=O)[C@@H](CC=C)Cc1ccc(F)cc1)c1ccccc1	-3.3	34.8*	18.8	2.0	-39.8	-2.1	-0.2	0.1
O=[N+]([O-])c1cc(-c2nc(-c3ccncc3)no2)ccc1Cl	1.4	39.4*	3.3	-1.1	-3.6	-1.0	18.4*	47.3*
CC(C)CC(=O)NC(=S)NNC(=O)c1ccc([N+](=O)[O-])cc1	0.5	17.2	-1.0	-1.4	19.0	0.9	.	.
N#C/C(=C/c1ccc(N2CCOCC2)o1)c1nc2ccccc2[nH]1	2.3	-5.4	-3.3	-0.4	-6.9	-6.2	.	.
Cc1ccc(-c2nn(-c3ccccc3)cc2C=C2C(=O)CC(C)(C)CC2=O)cc1	52.1	31.4*	46.0*	1.9	4.5	-0.5	18.1*	23.2
COC(=O)[C@]12C[C@H](CC(=O)NCc3ccccc3)C(=O)N(Cc3ccco3)C1=C[C@H](C(C)C)O[C@@H]2C1CC1	.	.	.	.	-9.3	.	.	.
O=C(NC1=NCCS1)c1ccc(Cl)c(S(=O)(=O)N2CCCC2)c1	-4.5	32.0*	0.5	0.9	-7.2	0.1	5.3	1.2
CC(=O)N/C(=N/c1nc(C)cc(C)n1)Nc1cccc(C)c1	-17.3	1.2	0.9	-2.6	-0.4	?	.	.
COc1ccc(-c2ccc(-c3noc(-c4ccco4)n3)c(OC)n2)cc1	2.8	2.8	8.2	8.2	2.6	0.0	.	.
COCCNc1nc2c(c(=O)n(Cc3cccc(Cl)c3)c(=O)n2C)n1C	29.4	29.2*	-0.6	-1.6	3.8	0.1	1.3	0.3
CSc1nnc(N2C(=O)C(O)=C(C(=O)c3ccc(C)o3)C2c2ccc(C)cc2)s1 (stereo not given)	5.2	+	1.3	-3.2	-11.8	1.0	52.0*	87.7*
SMILES	Exocytosis inh	MC4R antag cAMP	NTR1 agonist	MC4R ag barr	sPLA2-III inh	Bfl-1 A1 inh	cAMP nonselect	MC4R antag conf
Cn1c(=O)[nH]c(=O)c2c1nc(N1CCOCC1)n2CCSc1nnnn1-c1ccccc1	1.5	26.1	2.6	-0.2	-5.2	0.8	.	.
COC(=O)c1sc2ccccc2c1N	-2.5	7.4	13.0	-1.0	3.6	.	.	.
Cc1onc(-c2ccccc2)c1C(=O)NC(=S)NNC(=O)c1ccncc1	7.3	13.1	-1.6	0.1	19.0	0.2	.	.
COc1cc(OC)cc(C(=O)NC(=S)Nc2ccc3c4c(cccc24)CC3)c1	-2.0	-0.8	5.5	-1.4	-3.7	0.7	.	.
CC(C)(C)OC(=O)CNC(=O)c1[nH]cnc1C(=O)NCC(=O)OCc1ccccc1	-2.8	41.9*	13.6	1.4	-23.1	-0.1	2.8	8.1
O=C(N[C@H]1C/C=C\C[C@H](CC(=O)N(CCO)Cc2ccccc2)C(=O)NC[C@H](c2ccccc2)OC1=O)OCC1c2ccccc2-c2ccccc21	-1.0	31.9*	-0.9	-0.5	.	1.1	4.4	-5.7
CC(C)(C)OC(=O)NCCCCCNC(=O)c1nc[nH]c1C(=O)NCC(=O)OCc1ccccc1	-2.9	45.7*	12.0	-0.7	-11.4	-1.2	3.4	1.4
C=C1CC2(CC(c3ccccc3)OC(c3ccccc3)C2)OC1=O (stereo not given)	32.7	34.3*	.	-1.4	3.0	.	20.7*	46.2*
Cc1ccc(C(=O)C(C)OC(=O)c2cc3cc([N+](=O)[O-])ccc3oc2=O)cc1 (stereo not given)	-4.1	33.4*	4.7	-3.3	-21.3	-0.1	7.8	13.5
CN(C(=O)COC(=O)c1cnc(Cl)c(Cl)c1)C1CCCCC1	-4.4	39.5*	3.3	-3.8	9.0	0.7	21.6*	39.3*
Cc1noc(C)c1S(=O)(=O)N1CCCC(C(=O)c2cccc(OC(C)C)c2)C1 (stereo not given)	0.9	16.2	1.5	-2.0	-1.4	0.1	.	.
CCOC(=O)[C@@]12CCCC3=C1N(CCC3)C(=O)[C@H]2CC(=O)NCCCCc1ccccc1	.	.	.	.	2.2	.	.	.
Cc1ccc(S(=O)(=O)n2cccc2/C=C/[N+](=O)[O-])cc1	35.0	38.2*	.	-1.6	-9.1	.	7.1	4.5
